GSK3beta inhib: blocks human GSK3beta kinase activity; P49841; GST-GSK3beta kinase, ADP-Glo luminescence, 60 min; stronger effect = lower value; activity score (negative = inhibition), % at 10 µM; 300,000 tested, 0.038% active;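 active = more than half of replicate wells score below -50%, meaning over 50% inhibition versus plate controls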;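 also: 0% = median DMSO wells and -100% = median GW8510 positive control wells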
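Test system: GST-tagged human GSK3beta kinase, cell-free; evaluation: activity score scaled between in-plate DMSO and GW8510 controls; measured by: ADP-Glo luminescence; incubation: 60 min reaction, RT; benchmarks: DMSO and 20 µM GW8510; reagent: peptide substrate plus 25 µM ATP (final); medium: Tris/MgCl2 kinase buffer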
CDK5 inh: CDK5/p35 (human) kinase inhibition; Q00535+Q15078; Recombinant CDK5/p35, ADP-Glo luminescence, 60 min; inhibition, % at 10 µM; 330,000 tested, 0.01% active;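 active = highest replicate inhibition of at least 50% and at least 75% of replicates reaching 50%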;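 also: plate controls were DMSO neutral control for no effect and GW8510 at 10 µM for full effect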
STK33 inh: human STK33 kinase inhibition. purified STK33, MBP phosphorylation, ADP-Glo luminescence. 320,000 tested, 0.073% active. Q9BYT3. inhibition, % at 10 µM;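 active = inhibition at or above 25%, using the most active replicate where run in duplicate; inactive = inhibition below 25%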
DYRK1A inh: Dyrk1A (rat) kinase inhibition; Q63470; ADP-Glo luminescence, NFATc1 peptide; inhibition, % at 12.5 µM; 310,000 tested, 0.43% active; in the data active = inhibition above about 50%;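 also: plate controls were vehicle with enzyme for no effect and no enzyme for full effect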
GSK3A inh: inhibitors of human GSK-3 alpha kinase; ADP-Glo luminescence, 60 min; inhibition, % at 10 µM; 320,000 tested, 0.1% active;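 active = more than half of replicates show inhibition above 20%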;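 also: GST-tagged GSK-3 alpha with peptide substrate and 25 µM ATP; 0% = DMSO neutral wells and 100% = GW8510 positive control wells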
Target sequence (P49840 whole entry, looked up): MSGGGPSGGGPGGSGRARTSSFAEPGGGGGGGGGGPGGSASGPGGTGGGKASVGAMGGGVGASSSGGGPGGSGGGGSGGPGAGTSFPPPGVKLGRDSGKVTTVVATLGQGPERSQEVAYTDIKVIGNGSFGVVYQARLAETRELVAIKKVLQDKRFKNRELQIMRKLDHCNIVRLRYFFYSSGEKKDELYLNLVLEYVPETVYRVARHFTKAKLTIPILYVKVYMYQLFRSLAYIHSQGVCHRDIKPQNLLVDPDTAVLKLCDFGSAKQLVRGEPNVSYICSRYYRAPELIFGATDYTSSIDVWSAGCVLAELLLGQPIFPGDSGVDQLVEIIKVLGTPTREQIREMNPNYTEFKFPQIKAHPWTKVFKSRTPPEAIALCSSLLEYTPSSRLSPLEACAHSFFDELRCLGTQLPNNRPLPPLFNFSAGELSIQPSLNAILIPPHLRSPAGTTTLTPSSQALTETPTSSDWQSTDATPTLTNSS
Dyrk1A artifact: ADP-Glo luciferase interference, Dyrk1A counter-screen | shares compounds with DYRK1A inh | ADP-Glo luciferase artifact assay, no Dyrk1A, luminescence | AC50, µM (series often up to 12 µM), for inactives: at the top dose activity change, negative = inhibition | 1,300 tested, under 10 active | AID 588348;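 active = fitted half-maximal dose AC50 no more than ten times the top valid tested dose, with luminescence dropping as dose rises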
Starred values were filed as active, the others as inactive. The sample as a whole holds a higher share of hits than the screen did.

What do the screens show for `CC1=C(C(=O)Nc2cccc(C(=O)NC3CCCCC3C)c2)SCCO1` (stereo not drawn)?
GSK3beta inhib: 0; STK33 inh: -1; GSK3A inh: -1

How did CCOc1ccc(-c2cc(CCCC(=O)NCCCOC)no2)cc1 do in these assays?
GSK3beta inhib: 2; CDK5 inh: -1; STK33 inh: 28*; DYRK1A inh: -1; GSK3A inh: 0

How did NS(=O)(=O)c1ccc(N=Nc2ccc(=O)[nH]c2O)cc1 do in these assays?
GSK3beta inhib: -33; CDK5 inh: 3; STK33 inh: -2; DYRK1A inh: 0; GSK3A inh: 55*

How did CCn1c2ccccc2c2nc3cc(C(=O)O)ccc3nc21 do in these assays?
CDK5 inh: 0; DYRK1A inh: 62*; Dyrk1A artifact: 10%

How did N#CCSc1nc(Nc2ccc3c(c2)OCO3)c2ccccc2n1 do in these assays?
GSK3beta inhib: 1; CDK5 inh: -1; STK33 inh: 0; DYRK1A inh: 60*; GSK3A inh: -1; Dyrk1A artifact: 7%

What do the screens show for `CCOC(=O)C1CCCN(c2c(N3CCC(N4CCCCC4)CC3)c(=O)c2=O)C1` (stereo not drawn)?
GSK3beta inhib: 11; CDK5 inh: -1; STK33 inh: 1; DYRK1A inh: -2; GSK3A inh: -1

Results for O=C1CCCc2c1[nH]c1ccccc21 ?
GSK3beta inhib: -1; CDK5 inh: 0; STK33 inh: 2; DYRK1A inh: 29; GSK3A inh: 0

What do the screens show for `C=CCN1C(=O)/C(=C/c2ccccc2)S/C1=N/c1nccs1`?
GSK3beta inhib: 1; CDK5 inh: -1; STK33 inh: 0; DYRK1A inh: 58*; GSK3A inh: -1; Dyrk1A artifact: 7%

How did O=C(O)c1ccc(N=Nc2c(O)[nH]c3ccc(Br)cc23)cc1 do in these assays?
GSK3beta inhib: 2; CDK5 inh: -4; STK33 inh: 1; DYRK1A inh: 9; GSK3A inh: 64*

Results for CCc1ccccc1NS(=O)(=O)c1ccc2[nH]cc(C(=O)NC3CCCC3)c(=O)c2c1 ?
GSK3beta inhib: 1; CDK5 inh: 1; DYRK1A inh: 1

What do the screens show for `CCCNC(=O)c1cc(S(=O)(=O)N2CCCCC2)c[nH]1`?
GSK3beta inhib: 4; CDK5 inh: -1; STK33 inh: -1; DYRK1A inh: 2; GSK3A inh: -2

What do the screens show for `CC1Cc2ccccc2N1c1ncnc2nc[nH]c12` (stereo not drawn)?
GSK3beta inhib: 1; CDK5 inh: 9; STK33 inh: 14; DYRK1A inh: 72*; GSK3A inh: 47; Dyrk1A artifact: 8%

What do the screens show for `COCCCNC(=S)N1CCC(C(=O)c2ccc(Cl)cc2)CC1`?
GSK3beta inhib: 3; CDK5 inh: 1; STK33 inh: 0; DYRK1A inh: -5; GSK3A inh: -1

Results for CCC(=O)Nc1c(C#N)c2nc3ccccc3nc2n1C1CCCCC1 ?
GSK3beta inhib: -11; CDK5 inh: 5; STK33 inh: -2; DYRK1A inh: 44; GSK3A inh: 10

Results for COc1ccc(-c2cnnc(N/N=C/c3ccc(O)c(O)c3)n2)cc1 ?
GSK3beta inhib: 2; CDK5 inh: -1; STK33 inh: 3; DYRK1A inh: 68*; GSK3A inh: 1; Dyrk1A artifact: 8%

What do the screens show for `COc1ccc(N2C(=O)C3CCCN3C2c2cc(OC)c(OC)c(OC)c2)cc1` (stereo not drawn)?
GSK3beta inhib: 1; CDK5 inh: 1; STK33 inh: 1; DYRK1A inh: 62*; Dyrk1A artifact: 9%

Results for O=C(Cn1cc(S(=O)(=O)Cc2ccc([N+](=O)[O-])cc2)c2ccccc21)N1CCOCC1 ?
GSK3beta inhib: -5; CDK5 inh: -1; STK33 inh: -1; GSK3A inh: 1

Results for CN(C(=O)c1ccc(NC(=O)Cc2cccc(NC(=O)C3CCCN(C(=O)C4CC4)C3)c2)cc1)C1CC1 (stereo not drawn) ?
CDK5 inh: 0; DYRK1A inh: -3

Results for CC(C)(C)N=Cc1c(O)ccc2oc3c(c12)CCCC3 ?
GSK3beta inhib: 3; CDK5 inh: -1; STK33 inh: 0; DYRK1A inh: -1; GSK3A inh: -2

High-throughput results: PubChem BioAssay, Broad Institute
